Assay results taken from ChEMBL document CHEMBL1136239, “Bicyclo[2.2.1]heptanes as novel triple re-uptake inhibitors for the treatment of depression” (Bioorg Med Chem Lett, 2003).

How the values were obtained:
[1] = biological target: T1, Sodium-dependent serotonin transporter (Homo sapiens, UniProt P31645); assay: In vitro ability of compound to inhibit 5-HT re-uptake of radiolabeled [3H]-tritium transmitter into synaptosome; format: tissue-based, Brain
[2] = biological target: T2, Sodium-dependent dopamine transporter (Homo sapiens, UniProt Q01959); assay: In vitro inhibition of DA re-uptake into synaptosome; format: functional, tissue-based, Brain
T2 sequence (Q01959 whole entry): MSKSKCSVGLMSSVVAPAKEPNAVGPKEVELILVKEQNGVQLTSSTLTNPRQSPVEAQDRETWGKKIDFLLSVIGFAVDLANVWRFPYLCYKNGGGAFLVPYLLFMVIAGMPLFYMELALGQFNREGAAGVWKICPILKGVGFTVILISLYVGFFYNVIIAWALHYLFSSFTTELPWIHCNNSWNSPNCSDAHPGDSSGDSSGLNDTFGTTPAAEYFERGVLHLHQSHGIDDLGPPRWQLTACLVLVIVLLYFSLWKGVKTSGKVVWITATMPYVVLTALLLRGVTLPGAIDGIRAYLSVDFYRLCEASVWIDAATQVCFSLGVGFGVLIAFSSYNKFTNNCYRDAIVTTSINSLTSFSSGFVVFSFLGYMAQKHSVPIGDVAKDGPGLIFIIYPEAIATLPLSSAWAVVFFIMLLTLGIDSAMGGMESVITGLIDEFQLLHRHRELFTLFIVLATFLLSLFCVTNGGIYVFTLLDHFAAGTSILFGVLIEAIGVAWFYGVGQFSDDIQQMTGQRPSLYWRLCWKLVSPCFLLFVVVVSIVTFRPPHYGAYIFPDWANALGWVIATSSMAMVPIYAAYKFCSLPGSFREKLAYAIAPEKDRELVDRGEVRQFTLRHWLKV

[3] = biological target: T1, Sodium-dependent serotonin transporter; assay: Displacement of [3H]-citalopram from Serotonin transporter
Summary of the method: (§1)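 Radioligand binding: inhibitory binding constants measured against a known radiolabelled re-uptake inhibitor. Ligands were [3H]citalopram for SERT, [3H]WIN35,428 for DAT and [3H]nisoxetine for NET. Values are means of three experiments; minimum significant ratio < 3.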

[4] = biological target: T2, Sodium-dependent dopamine transporter; assay: Displacement of [3H]WIN-35428 from Dopamine transporter; summary of the method: as §1
[5] = biological target: T3, Sodium-dependent noradrenaline transporter (Homo sapiens, UniProt P23975); assay: Displacement of [3H]-Nisoxetine from norepinephrine transporter
T3 sequence (P23975 whole entry): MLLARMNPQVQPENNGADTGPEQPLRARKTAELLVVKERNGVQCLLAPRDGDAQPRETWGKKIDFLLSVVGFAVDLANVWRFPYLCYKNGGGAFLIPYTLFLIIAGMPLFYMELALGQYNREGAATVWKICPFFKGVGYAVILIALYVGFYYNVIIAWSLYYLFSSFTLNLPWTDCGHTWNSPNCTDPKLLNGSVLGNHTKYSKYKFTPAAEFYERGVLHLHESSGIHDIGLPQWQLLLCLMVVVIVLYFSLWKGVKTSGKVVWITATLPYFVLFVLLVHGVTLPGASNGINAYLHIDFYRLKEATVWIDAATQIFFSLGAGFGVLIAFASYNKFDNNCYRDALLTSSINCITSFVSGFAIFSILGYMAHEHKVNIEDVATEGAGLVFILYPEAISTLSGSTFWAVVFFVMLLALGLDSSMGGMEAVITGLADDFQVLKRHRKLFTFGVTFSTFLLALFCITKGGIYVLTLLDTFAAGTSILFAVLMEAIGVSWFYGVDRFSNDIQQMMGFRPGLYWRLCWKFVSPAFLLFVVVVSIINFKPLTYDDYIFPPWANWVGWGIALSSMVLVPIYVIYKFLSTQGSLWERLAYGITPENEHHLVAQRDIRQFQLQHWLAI

[6] = biological target: Sodium-dependent serotonin transporter (Mus musculus) (UniProt Q60857); assay: In vivo potentiation of compound towards Serotonin transporter after po administration; format: functional, organism-based
Chain of Sodium-dependent serotonin transporter (Mus musculus) (Q60857 whole entry): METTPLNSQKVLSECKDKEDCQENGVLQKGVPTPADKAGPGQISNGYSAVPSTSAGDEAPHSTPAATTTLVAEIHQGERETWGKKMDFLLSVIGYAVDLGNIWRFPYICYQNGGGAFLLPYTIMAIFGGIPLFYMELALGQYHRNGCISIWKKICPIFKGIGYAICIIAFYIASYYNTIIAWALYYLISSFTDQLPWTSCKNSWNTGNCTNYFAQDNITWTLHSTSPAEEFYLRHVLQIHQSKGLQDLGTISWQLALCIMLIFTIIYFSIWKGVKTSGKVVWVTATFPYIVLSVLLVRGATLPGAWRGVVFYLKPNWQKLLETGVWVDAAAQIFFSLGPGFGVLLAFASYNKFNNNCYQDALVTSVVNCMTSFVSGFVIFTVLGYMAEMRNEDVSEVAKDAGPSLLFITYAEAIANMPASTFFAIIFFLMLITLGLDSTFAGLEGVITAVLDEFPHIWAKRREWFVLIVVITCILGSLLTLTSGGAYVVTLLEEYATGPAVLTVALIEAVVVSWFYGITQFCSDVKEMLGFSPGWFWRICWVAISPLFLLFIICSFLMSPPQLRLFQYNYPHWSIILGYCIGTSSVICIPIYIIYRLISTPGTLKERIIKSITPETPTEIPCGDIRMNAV
Summary of the method: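 Oral dosing, read-out from the 5-HTP test. The value is the minimum effective dose (EDmin) in mg/kg po.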

[7] = biological target: Sodium-dependent dopamine transporter (Mus musculus) (UniProt Q61327); assay: In vivo potentiation of compound towards Dopamine transporter after po administration was determined in mouse using mouse locomotor activity […]; format: functional, organism-based
Chain of Sodium-dependent dopamine transporter (Mus musculus) (Q61327 whole entry): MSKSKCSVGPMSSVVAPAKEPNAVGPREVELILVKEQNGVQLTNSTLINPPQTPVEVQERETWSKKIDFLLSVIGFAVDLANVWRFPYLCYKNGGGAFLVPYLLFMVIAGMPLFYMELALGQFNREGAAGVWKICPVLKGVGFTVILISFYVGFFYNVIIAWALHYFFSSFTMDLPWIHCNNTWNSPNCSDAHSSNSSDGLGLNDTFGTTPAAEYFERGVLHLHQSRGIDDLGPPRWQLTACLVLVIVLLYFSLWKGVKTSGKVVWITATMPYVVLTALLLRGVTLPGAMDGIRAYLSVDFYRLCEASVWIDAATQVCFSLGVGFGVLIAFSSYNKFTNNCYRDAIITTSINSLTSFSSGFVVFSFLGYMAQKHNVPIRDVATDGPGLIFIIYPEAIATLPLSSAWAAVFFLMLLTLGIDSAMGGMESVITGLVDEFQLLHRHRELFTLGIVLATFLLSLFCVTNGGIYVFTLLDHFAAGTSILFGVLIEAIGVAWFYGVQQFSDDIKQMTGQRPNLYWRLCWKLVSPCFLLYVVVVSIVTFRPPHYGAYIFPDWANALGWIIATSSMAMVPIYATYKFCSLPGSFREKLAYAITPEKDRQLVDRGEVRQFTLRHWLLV
Summary of the method: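 Given by mouth and assessed in the MLA (locomotor activity) test. Reported as the minimum effective dose (EDmin), mg/kg po.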

[8] = biological target: Sodium-dependent noradrenaline transporter (Mus musculus) (UniProt O55192); assay: In vivo potentiation of compound towards norepinephrine transporter after po administration was determined in mouse using mouse apomorphine hypothermia; format: functional, organism-based
Chain of Sodium-dependent noradrenaline transporter (Mus musculus) (O55192 whole entry): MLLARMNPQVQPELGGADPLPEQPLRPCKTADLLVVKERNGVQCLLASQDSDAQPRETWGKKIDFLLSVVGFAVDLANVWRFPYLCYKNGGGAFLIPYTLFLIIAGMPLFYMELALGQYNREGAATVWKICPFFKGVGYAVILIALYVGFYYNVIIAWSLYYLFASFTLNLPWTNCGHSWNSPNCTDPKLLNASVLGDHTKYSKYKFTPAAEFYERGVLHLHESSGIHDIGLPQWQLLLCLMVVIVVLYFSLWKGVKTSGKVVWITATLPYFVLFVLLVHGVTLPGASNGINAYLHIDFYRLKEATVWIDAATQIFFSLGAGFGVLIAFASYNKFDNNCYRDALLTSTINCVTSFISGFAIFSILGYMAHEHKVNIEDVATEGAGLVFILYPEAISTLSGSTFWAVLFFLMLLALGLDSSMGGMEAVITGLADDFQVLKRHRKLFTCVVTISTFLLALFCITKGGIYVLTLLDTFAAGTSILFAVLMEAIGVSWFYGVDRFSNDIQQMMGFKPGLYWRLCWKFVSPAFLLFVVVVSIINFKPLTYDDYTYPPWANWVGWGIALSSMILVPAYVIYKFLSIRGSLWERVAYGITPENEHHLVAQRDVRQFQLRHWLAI
Summary of the method: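 Apomorphine (APO) test after oral administration. The result is expressed as the minimum effective dose (EDmin), mg/kg po.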

[9] = biological target: T3, Sodium-dependent noradrenaline transporter; assay: Compound was tested for its ability to displace […] from norepinephrine transporter
[10] = biological target: T3, Sodium-dependent noradrenaline transporter; assay: In vitro inhibition of [3H]NE re-uptake into synaptosome; format: functional, tissue-based, Brain

T1 sequence (P31645 whole entry): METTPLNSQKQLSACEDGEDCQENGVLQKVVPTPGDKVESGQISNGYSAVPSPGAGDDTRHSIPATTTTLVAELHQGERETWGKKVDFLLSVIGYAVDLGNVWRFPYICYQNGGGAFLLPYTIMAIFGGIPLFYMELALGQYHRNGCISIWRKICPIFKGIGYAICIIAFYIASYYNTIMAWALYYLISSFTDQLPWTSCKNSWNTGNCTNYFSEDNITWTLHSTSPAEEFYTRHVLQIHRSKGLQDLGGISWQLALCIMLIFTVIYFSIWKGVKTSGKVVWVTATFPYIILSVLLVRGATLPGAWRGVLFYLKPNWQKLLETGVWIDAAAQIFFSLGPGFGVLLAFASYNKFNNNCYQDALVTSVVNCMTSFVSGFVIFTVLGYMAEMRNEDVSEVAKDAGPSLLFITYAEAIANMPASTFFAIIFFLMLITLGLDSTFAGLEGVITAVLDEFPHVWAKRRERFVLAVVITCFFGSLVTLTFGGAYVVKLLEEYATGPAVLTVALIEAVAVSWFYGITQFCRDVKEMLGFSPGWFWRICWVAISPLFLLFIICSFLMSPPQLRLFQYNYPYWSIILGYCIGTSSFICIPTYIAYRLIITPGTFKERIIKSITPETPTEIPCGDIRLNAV

Row | SMILES | IC50 [1] [nM] | IC50 [2] [nM] | Ki [3] [nM] | Ki [4] [nM] | Ki [5] [nM] | EDmin [6] [mg/kg] | EDmin [7] [mg/kg] | EDmin [8] [mg/kg] | Ki [9] [nM] | IC50 [10] [nM]
1 | CN(C)C[C@H]1C2CCC(CC2)[C@@H]1c1cccc(Cl)c1 | 303 | 165 | 25 | 64 |  |  |  |  |  | 
2 | COc1ccc2cc([C@H]3C4CCC(C4)[C@@H]3CN(C)C)ccc2c1 (stereo partly specified) |  |  | 25 | 64 | 68 |  |  |  |  | 
3 | CN(C)C[C@@H]1C2CCC(C2)[C@H]1c1ccc2ccccc2c1 (stereo partly specified) | 20 | 93 | 5.8 | 38 |  | > 20 |  |  |  | 
4 | CNCC1C2CCC(C2)C1c1ccc2ccccc2c1 (stereo unspecified) | 50 | 87 | 4.9 | 25 |  | 20 | 25 | 20 |  | 
5 | CN(C)C[C@H]1C2CCC(C2)[C@@H]1c1ccc2cc(F)ccc2c1 (stereo partly specified) |  |  | 2.6 | 50 | 385 |  |  |  |  | 
6 | CNC[C@H]1C2CCC(C2)[C@@H]1c1ccc2cc(OC)ccc2c1 (stereo partly specified) |  |  | 12 | 60 | 120 |  |  |  |  | 
7 | CN(C)CC1C2CCC(C2)C1c1ccc2ccccc2c1 (stereo unspecified) | 10 | 95 | 2.8 | 18 |  |  |  |  |  | 
8 | CN(C)C[C@@H]1C2CCC(CC2)[C@@H]1c1ccc(Cl)c(Cl)c1 | 270 | 28 | 57 | 7.2 |  |  |  |  | 44 | 22
9 | CNC[C@H]1C2CCC(C2)[C@@H]1c1ccc2ccccc2c1 (stereo partly specified) | 9 | 86 | 3.6 | 41 |  |  |  |  |  | 
10 | CN(C)C[C@H]1C2CCC(C2)[C@@H]1c1ccc2ccccc2c1 (stereo partly specified) | 9 | 76 | 2.3 | 25 |  | 5 | 40 | 25 |  | 
11 | CN(C)CC1C2CCC(C2)C1c1cccc2ccccc12 (stereo unspecified) | 93 | 1510 | 52 | 430 |  |  |  |  |  | 
12 | CNC[C@H]1C2CCC(C2)[C@@H]1c1ccc2cc(F)ccc2c1 (stereo partly specified) |  |  | 4.4 | 72 | 316 |  |  |  |  | 
13 | CN(C)C[C@H]1C2CCC(C2)[C@@H]1c1ccc2cc(O)ccc2c1 (stereo partly specified) |  |  | 47 | 6 | 50 |  |  |  |  | 
